Data reported in article PMC2871304 (Biochemistry, 2010).

How the values were obtained:
[1] = test system: protease XIV; test: Enzymatic degradation of Aβ fibrils by protease XIV; assay type: in vitro ADME; conditions: protease XIV 100 μg/mL, 24 h, 0.1 M phosphate buffer pH 7.4, 37°C; MALDI-TOF
Procedure, shortened: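 Fibrils from 100 μM Aβ(1-42) were aged 2 days at 37°C, then digested with the enzyme. Products (about 1 μg/mL peptide) were mixed with saturated sinapic acid in ACN/0.1% TFA (1:2) and run by MALDI-TOF over 20–5000 Da. Enzyme alone served as control. Cleavage patterns were inferred from substrate specificity (C-terminal to aromatic and basic residues) and fragment masses.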

[2] = MFTIR, secondary structure of microfibrils in air; assay type: physicochemical; conditions: amide I region deconvoluted
Procedure, shortened: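 Aβ(1-42) fibrils, formed by incubating 100 μM peptide in dilute HCl for 2 days at 37°C, were deposited on gold-coated substrates. Infrared microscopy was done in reflection mode at 4 cm−1 resolution with a liquid-nitrogen-cooled MCT detector.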

[3] = target: neprilysin (NEP) (Homo sapiens, UniProt P08473); test: Enzymatic degradation of Aβ fibrils by neprilysin; assay type: in vitro ADME; conditions: NEP 50 μg/mL, 48 h, 0.1 M phosphate buffer pH 7.4, 37°C; AFM
Sequence of neprilysin (NEP) (P08473 whole entry, species assumed): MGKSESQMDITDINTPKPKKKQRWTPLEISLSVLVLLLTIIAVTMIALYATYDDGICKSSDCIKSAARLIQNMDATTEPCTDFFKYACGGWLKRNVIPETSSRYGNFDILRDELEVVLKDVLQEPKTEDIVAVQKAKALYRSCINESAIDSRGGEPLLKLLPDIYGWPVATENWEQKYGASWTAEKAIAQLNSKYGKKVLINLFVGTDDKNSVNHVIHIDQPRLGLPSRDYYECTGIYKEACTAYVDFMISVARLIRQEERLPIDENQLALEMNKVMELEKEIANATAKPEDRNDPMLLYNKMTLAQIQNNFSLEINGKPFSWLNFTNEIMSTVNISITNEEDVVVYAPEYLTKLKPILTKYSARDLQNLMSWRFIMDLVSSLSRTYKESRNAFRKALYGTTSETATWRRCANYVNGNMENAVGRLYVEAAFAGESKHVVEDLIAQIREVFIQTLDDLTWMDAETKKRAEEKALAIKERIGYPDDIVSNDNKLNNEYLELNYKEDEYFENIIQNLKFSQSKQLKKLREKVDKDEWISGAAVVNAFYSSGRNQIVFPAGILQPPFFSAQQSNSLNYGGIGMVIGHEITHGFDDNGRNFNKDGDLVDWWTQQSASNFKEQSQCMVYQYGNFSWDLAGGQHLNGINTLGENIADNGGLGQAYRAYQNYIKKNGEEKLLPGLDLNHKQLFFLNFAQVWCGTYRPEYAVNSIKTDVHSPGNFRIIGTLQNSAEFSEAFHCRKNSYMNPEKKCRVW
Procedure, shortened: (§1)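 Fibrils were made from Aβ(1-42): 5 mM in DMSO, sonicated 10 min at 37°C, diluted to 100 μM in 10 mM HCl, sonicated 30 min, filtered through 10,000 MWCO, then held 2 days at 37°C. After enzyme treatment, fibrils on gold-coated substrates were imaged by tapping-mode AFM in air with a 3 N/m silicon cantilever. Tip-convolution calibration gave true dimensions.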

[4] = Circular dichroism, secondary structure content; assay type: physicochemical; conditions: CD at 37°C, filtered (10K MWCO) samples
Procedure, shortened: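 Microfibrils were measured by CD at 37°C before and after enzymatic degradation (24 or 48 h). Spectra were taken at 12 nm·sec−1 and 1 nm resolution, with 4 scans averaged. Enzyme-only solutions were subtracted. Data were expressed as molar residue ellipticity using 42 residues and 0.3 mM peptide. Secondary-structure content was estimated by a published method.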

[5] = target: insulin degrading enzyme (IDE) (Homo sapiens, UniProt P14735); test: Enzymatic degradation of Aβ fibrils by insulin degrading enzyme; assay type: in vitro ADME; conditions: IDE 50 μg/mL, 48 h, 0.1 M phosphate buffer pH 7.4, 37°C; AFM
Procedure, shortened: as §1

Aβ microfibrils: Fibrils of purchased Aβ(1-42) peptide, incubated in DMSO/10 mM HCl at 37°C for 2 days
full-length Aβ(1-42) after degradation by protease XIV [1]: no full-length Aβ(1-42) peptides
alpha-helix and random coil content [2]: 12±2%
beta-sheet content [2]: 71±8%
turns content [2]: 17±5%
degradation on exposure to NEP [3]: almost no significant degradation
beta-strand structures, filtered samples [4]: 18±3%
degradation on exposure to IDE [5]: almost no significant degradation
